# Legend:
# Type in all cases: functional
# Aeromonas = experiment: In Vitro Anti Bacterial Activity (MIC90) against 90% of tested clinical Isolates of Aeromonas species(21)
# Outline: (§1)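 Over 500 clinical isolates tested in total; the line gives the isolate count. MIC90 for aerobes by dilution in Mueller Hinton 2 medium, inoculum 10⁴ cells/mL, incubated 24 h at 37 °C.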
# [1] = system: Acinetobacter calcoaceticus subsp. anitratus; experiment: In Vitro Anti Bacterial Activity (MIC90) against 90% of tested clinical Isolates of Acinetobacter anitratus(20); outline: as §1
# Moraxella catarrhalis = experiment: In Vitro Anti Bacterial Activity (MIC90) against 90% of tested clinical Isolates of Branhamella catarrhalis(27)
# Bacteroides fragilis = experiment: In Vitro Anti Bacterial Activity (MIC90) against 90% of tested clinical Isolates of Bacteroides fragilis(15)
# Outline: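 Anaerobic clinical isolates. MIC90 by dilution in Wilkins-Chalgren agar, inoculum 10⁵ cells/mL, incubated 24–48 h at 37 °C.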
# Clostridium perfringens = experiment: In Vitro Anti Bacterial Activity (MIC90) against 90% of tested clinical Isolates of Clostridium perfringens(27)
# Outline: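 MIC90 over clinical isolates of this anaerobic species, taken from the MIC distribution. Anaerobes were tested on Wilkins-Chalgren agar with an inoculum of 10⁵ cells/mL and incubated 24–48 h at 37 °C.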
# Citrobacter freundii = experiment: In Vitro Anti Bacterial Activity (MIC90) against 90% of tested clinical Isolates of Citrobacter freundii(20); outline: as §1
# Enterococcus faecalis [2] = experiment: In Vitro Anti Bacterial Activity (MIC90) against 90% of tested clinical Isolates of Enterococcus faecalis(47); outline: as §1
# Enterococcus faecium = experiment: In Vitro Anti Bacterial Activity (MIC90) against 90% of tested clinical Isolates of Enterococcus faecium(47); outline: as §1
# Escherichia coli [3] = experiment: In Vitro Anti Bacterial Activity (MIC90) against 90% of tested clinical Isolates of Escherichia coli; outline: as §1
# Klebsiella aerogenes = experiment: In Vitro Anti Bacterial Activity (MIC90) against 90% of tested clinical Isolates of Enterobacter aerogenes(19); outline: as §1
# Escherichia coli [4] = experiment: In Vitro antibacterial activity against (Ec L) Escherichia coli […] strain
# Outline: (§2)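 Panel of standard ATCC strains plus modified strains: methicillin-resistant, hyperpermeable, β-lactamase-producing (TEM1, TEM2, SHV) and β-lactamase-lacking. MIC determined in Mueller Hinton 2 medium, inoculum 10⁴ cells/mL, incubated 24 h at 37 °C.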
# Escherichia coli [5] = experiment: In Vitro antibacterial activity against (Ec SHV) Escherichia coli […] strain; outline: as §2
# Escherichia coli [6] = experiment: In Vitro antibacterial activity against (Ec TEM1) Escherichia coli […] strain; outline: as §2
# Escherichia coli [7] = experiment: In Vitro antibacterial activity against (Ec TEM2) Escherichia coli […] strain; outline: as §2
# Haemophilus influenzae = experiment: In Vitro Anti Bacterial Activity (MIC90) against 90% of tested clinical Isolates of Haemophilus Influenzae(21)
# Outline: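 Clinical isolates. MIC90 in Haemophilus Test Medium Base plus Haemophilus Test Medium Supplement, inoculum 10⁴ cells/mL, incubated 24–48 h at 37 °C.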
# Klebsiella pneumoniae = experiment: In Vitro Anti Bacterial Activity (MIC90) against 90% of tested clinical Isolates of Klebsiella pneumoniae(20); outline: as §1
# Listeria monocytogenes = experiment: In Vitro Anti Bacterial Activity (MIC90) against 90% of tested clinical Isolates of Listeria monocytogenes (20); outline: as §1
# Morganella morganii = experiment: In Vitro Anti Bacterial Activity (MIC90) against 90% of tested clinical Isolates of Morganella morganii(10); outline: as §1
# Pseudomonas aeruginosa [8] = experiment: In Vitro antibacterial activity against (Pa G242) hyperpermeable Pseudomonas aeruginosa strain; outline: as §2
# Pseudomonas aeruginosa [9] = experiment: In Vitro antibacterial activity against (Pa) Pseudomonas aeruginosa ATCC 27853; outline: as §2
# Pseudomonas aeruginosa [10] = experiment: In Vitro antibacterial activity against (Pa) hyperpermeable Pseudomonas aeruginosa […] strain; outline: as §2
# Proteus vulgaris = experiment: In Vitro Anti Bacterial Activity (MIC90) against 90% of tested clinical Isolates of Proteus vulgaris(10); outline: as §1
# Providencia stuartii = experiment: In Vitro Anti Bacterial Activity (MIC90) against 90% of tested clinical Isolates of Providencia stuartii(10); outline: as §1
# Providencia rettgeri = experiment: In Vitro Anti Bacterial Activity (MIC90) against 90% of tested clinical Isolates of Providencia rettgeri(10); outline: as §1
# Proteus mirabilis = experiment: In Vitro Anti Bacterial Activity (MIC90) against 90% of tested clinical Isolates of Proteus mirabilis(16); outline: as §1
# Pseudomonas aeruginosa [11] = experiment: In Vitro Anti Bacterial Activity (MIC90) against 90% of tested clinical Isolates of Pseudomonas aeruginosa(11); outline: as §1
# [12] = system: Staphylococcus epidermidis; experiment: In Vitro Anti Bacterial Activity (MIC90) against 90% of tested clinical Isolates of Staphylococcus epidermidis (13); outline: as §1
# Streptococcus agalactiae = experiment: In Vitro Anti Bacterial Activity (MIC90) against 90% of tested clinical Isolates of Streptococcus agalactiaeB(21)
# Staphylococcus aureus [13] = experiment: In Vitro Anti Bacterial Activity (MIC90) against 90% of tested clinical Isolates of Staphylococcus aureus MS (6); outline: as §1
# Staphylococcus aureus [14] = experiment: In Vitro Anti Bacterial Activity (MIC90) against 90% of tested clinical Isolates of Staphylococcus aureus MV (20)
# Staphylococcus aureus [15] = experiment: In vitro antibacterial activity against Sa MR(I) heterogeneous methicillin resistant Staphylococcus aureus
# Outline: (§3)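 MIC was determined in Mueller Hinton 2 medium with an inoculum of 10⁴ cells/mL and incubation for 24 h at 37 °C. Strains: Sa(I) is S. aureus ATCC 29213; Sa MR(I) is a heterogeneous methicillin-resistant S. aureus; Sa MR(II) is a homogeneous methicillin-resistant S. aureus.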
# Staphylococcus aureus [16] = experiment: In vitro antibacterial activity against Sa MR(II) homogeneous methicillin resistant Staphylococcus aureus; outline: as §3
# Staphylococcus aureus [17] = experiment: In vitro antibacterial activity against Sa(I) Staphylococcus aureus ATCC 29213; outline: as §3
# Staphylococcus aureus [18] = experiment: In vitro antibacterial activity against Sa(II) Staphylococcus aureus ATCC 25923; outline: as §2
# Streptococcus pyogenes = experiment: In Vitro Anti Bacterial Activity (MIC90) against 90% of tested clinical Isolates of Streptococcus pyogenes(31)
# Streptococcus pneumoniae = experiment: In Vitro Anti Bacterial Activity (MIC90) against 90% of tested clinical Isolates of Streptococcus pneumoniae (23)
# Yersinia sp. = experiment: In Vitro Anti Bacterial Activity (MIC90) against 90% of tested clinical Isolates of Yersinia species(20); conditions: Yersinia sp. (in: enterobacteria)
# [19] = system: Stenotrophomonas maltophilia; experiment: In Vitro Anti Bacterial Activity (MIC90) against 90% of tested clinical Isolates of Xanthomonas maltophilia(9); outline: as §1
# Escherichia coli [20] = experiment: In Vitro antibacterial activity against (Ec DC2) hyperpermeable Escherichia coli strain; outline: as §2
# Enterococcus faecalis [21] = experiment: In Vitro antibacterial activity against (Ef) Enterococcus faecalis ATCC 29212; outline: as §2
# Escherichia coli [22] = experiment: In Vitro antibacterial activity against (Ec) Escherichia coli ATCC 25922; outline: as §2
smiles,measurement,setting,value
C[C@@H](O)[C@H]1C(=O)N2C(C(=O)O)=C(CN3CCC[C@H]3C(N)=O)S[C@H]12,MIC90,Aeromonas,0.5 µg/mL
same,MIC90,[1],16 µg/mL
same,MIC90,Moraxella catarrhalis,0.25 µg/mL
same,MIC90,Bacteroides fragilis,16 µg/mL
same,MIC90,Clostridium perfringens,1 µg/mL
same,MIC90,Citrobacter freundii,0.5 µg/mL
same,MIC90,Enterococcus faecalis [2],8 µg/mL
same,MIC90,Enterococcus faecium,> 64 µg/mL
same,MIC90,Escherichia coli [3],0.12 µg/mL
same,MIC90,Klebsiella aerogenes,16 µg/mL
same,MIC,Escherichia coli [4],2 µg/mL
same,MIC,Escherichia coli [5],2 µg/mL
same,MIC,Escherichia coli [6],2 µg/mL
same,MIC,Escherichia coli [7],2 µg/mL
same,MIC90,Haemophilus influenzae,4 µg/mL
same,MIC90,Klebsiella pneumoniae,0.5 µg/mL
same,MIC90,Listeria monocytogenes,0.5 µg/mL
same,MIC90,Morganella morganii,4 µg/mL
same,MIC,Pseudomonas aeruginosa [8],2 µg/mL
same,MIC,Pseudomonas aeruginosa [9],64 µg/mL
same,MIC,Pseudomonas aeruginosa [10],1 µg/mL
same,MIC90,Proteus vulgaris,4 µg/mL
same,MIC90,Providencia stuartii,4 µg/mL
same,MIC90,Providencia rettgeri,4 µg/mL
same,MIC90,Proteus mirabilis,4 µg/mL
same,MIC90,Pseudomonas aeruginosa [11],> 64 µg/mL
same,MIC90,[12],0.12 µg/mL
same,MIC90,Streptococcus agalactiae,0.03 µg/mL
same,MIC90,Staphylococcus aureus [13],0.06 µg/mL
same,MIC90,Staphylococcus aureus [14],8 µg/mL
same,MIC,Staphylococcus aureus [15],0.5 µg/mL
same,MIC,Staphylococcus aureus [16],2 µg/mL
same,MIC,Staphylococcus aureus [17],0.12 µg/mL
same,MIC,Staphylococcus aureus [18],0.015 µg/mL
same,MIC90,Streptococcus pyogenes,0.06 µg/mL
same,MIC90,Streptococcus pneumoniae,0.06 µg/mL
same,MIC90,Yersinia sp.,0.25 µg/mL
same,MIC90,[19],> 64 µg/mL
same,MIC,Escherichia coli [20],2 µg/mL
C[C@@H](O)[C@H]1C(=O)N2C(C(=O)O)=C(CN3CCC[C@@H]3C(N)=O)S[C@H]12,MIC90,Aeromonas,0.25 µg/mL
same,MIC90,[1],32 µg/mL
same,MIC90,Moraxella catarrhalis,2 µg/mL
same,MIC90,Bacteroides fragilis,16 µg/mL
same,MIC90,Clostridium perfringens,1 µg/mL
same,MIC90,Citrobacter freundii,1 µg/mL
same,MIC90,Enterococcus faecalis [2],32 µg/mL
same,MIC90,Enterococcus faecium,> 64 µg/mL
same,MIC,Enterococcus faecalis [21],16 µg/mL
same,MIC90,Escherichia coli [3],1 µg/mL
same,MIC90,Klebsiella aerogenes,16 µg/mL
same,MIC,Escherichia coli [4],1 µg/mL
same,MIC,Escherichia coli [5],1 µg/mL
same,MIC,Escherichia coli [6],1 µg/mL
same,MIC,Escherichia coli [7],1 µg/mL
same,MIC,Escherichia coli [22],1 µg/mL
same,MIC90,Haemophilus influenzae,2 µg/mL
same,MIC90,Klebsiella pneumoniae,1 µg/mL
same,MIC90,Listeria monocytogenes,2 µg/mL
same,MIC,Pseudomonas aeruginosa [8],1 µg/mL
same,MIC,Pseudomonas aeruginosa [9],32 µg/mL
same,MIC,Pseudomonas aeruginosa [10],0.25 µg/mL
same,MIC90,Pseudomonas aeruginosa [11],> 64 µg/mL
same,MIC90,[12],0.12 µg/mL
same,MIC90,Streptococcus agalactiae,0.12 µg/mL
same,MIC90,Staphylococcus aureus [13],0.06 µg/mL
same,MIC90,Staphylococcus aureus [14],8 µg/mL
same,MIC,Staphylococcus aureus [15],0.12 µg/mL
same,MIC,Staphylococcus aureus [16],4 µg/mL
same,MIC,Staphylococcus aureus [17],0.06 µg/mL
same,MIC,Staphylococcus aureus [18],0.015 µg/mL
same,MIC90,Streptococcus pyogenes,0.5 µg/mL
same,MIC90,Streptococcus pneumoniae,0.5 µg/mL
same,MIC90,Yersinia sp.,1 µg/mL
same,MIC90,[19],> 64 µg/mL
same,MIC,Escherichia coli [20],0.5 µg/mL
C[C@@H](O)[C@H]1C(=O)N2C(C(=O)O)=C(CN(C)CC(N)=O)S[C@H]12,MIC90,Aeromonas,1 µg/mL
same,MIC90,[1],16 µg/mL
same,MIC90,Moraxella catarrhalis,0.25 µg/mL
same,MIC90,Bacteroides fragilis,2 µg/mL
same,MIC90,Clostridium perfringens,0.5 µg/mL
same,MIC90,Citrobacter freundii,1 µg/mL
same,MIC90,Enterococcus faecalis [2],8 µg/mL
same,MIC90,Enterococcus faecium,> 64 µg/mL
same,MIC,Enterococcus faecalis [21],4 µg/mL
same,MIC90,Escherichia coli [3],0.25 µg/mL
same,MIC90,Klebsiella aerogenes,8 µg/mL
same,MIC,Escherichia coli [4],0.25 µg/mL
same,MIC,Escherichia coli [5],0.5 µg/mL
same,MIC,Escherichia coli [6],0.25 µg/mL
same,MIC,Escherichia coli [7],0.5 µg/mL
same,MIC,Escherichia coli [22],0.25 µg/mL
same,MIC90,Haemophilus influenzae,2 µg/mL
same,MIC90,Klebsiella pneumoniae,0.5 µg/mL
same,MIC90,Listeria monocytogenes,0.5 µg/mL
same,MIC90,Morganella morganii,2 µg/mL
same,MIC,Pseudomonas aeruginosa [8],4 µg/mL
same,MIC,Pseudomonas aeruginosa [9],> 64 µg/mL
same,MIC,Pseudomonas aeruginosa [10],0.5 µg/mL
same,MIC90,Proteus vulgaris,2 µg/mL
same,MIC90,Providencia stuartii,2 µg/mL
same,MIC90,Providencia rettgeri,2 µg/mL
same,MIC90,Proteus mirabilis,1 µg/mL
same,MIC90,Pseudomonas aeruginosa [11],> 64 µg/mL
same,MIC90,[12],0.015 µg/mL
same,MIC90,Streptococcus agalactiae,0.06 µg/mL
same,MIC90,Staphylococcus aureus [13],0.0075 µg/mL
same,MIC90,Staphylococcus aureus [14],4 µg/mL
same,MIC,Staphylococcus aureus [15],0.06 µg/mL
same,MIC,Staphylococcus aureus [16],1 µg/mL
same,MIC,Staphylococcus aureus [17],0.06 µg/mL
same,MIC,Staphylococcus aureus [18],0.015 µg/mL
same,MIC90,Streptococcus pyogenes,0.06 µg/mL
same,MIC90,Streptococcus pneumoniae,0.06 µg/mL
same,MIC90,Yersinia sp.,0.5 µg/mL
same,MIC90,[19],> 64 µg/mL
same,MIC,Escherichia coli [20],0.25 µg/mL

# Source: ChEMBL document CHEMBL1128718, “2-Substituted penems with amino acid-related side chains: synthesis and antibacterial activity of a new series of beta-lactam antibiotics” (1995)
